Measurements collected from several papers.
Compare with care: the assays were run in different laboratories.

COc1ccc(C[C@@H]2NC(=O)[C@H]([C@@H](C)O)NC(=O)[C@@H]3[C@@H]4CCN3C(=O)[C@@H]3Cc5cn(c6ccc(F)cc56)CCCCCCN(Cc5ccc(cc5)CCNC(=O)[C@]5(C)CCCN5C2=O)C(=O)CCC(=O)N[C@@H](C)C(=O)N[C@H](CNC(=O)CCCCC[N+](C)(C)C)C(=O)N[C@@H](Cc2cccc(c2)CNC(=O)CO4)C(=O)N3)cc1  AUC(0-inf) (human, plasma; oral, 200 mg, single dose, healthy volunteers): 0.556 µM·h
c1cc([C@H]2CC[C@]3(CC2)OO[C@]2(O3)C3CC4CC(C3)CC2C4)ccc1OCCN1CCOCC1  AUC(0-inf) (human, plasma; oral, 400 mg, patients): 6450 ng·h/mL
N=c1c2c(-c3ccccc3)c(-c3ccccc3)n(Cc3ccccc3)c2ncn1[C@H]1CC[C@H](O)CC1  Tmax (male cynomolgus monkey, plasma; oral, 1 mg/kg, single dose): ~15 h
CC(=C/C=C/C(C)=C/C(=O)O)/C=C1\CCCc2ccccc21  AUC(0-inf) (human, plasma; oral, 5 mg, single dose, fasted, healthy volunteers): 193 ng·h/mL
N=C(N)NCCC[C@@H](NC(=O)[C@@H](N)Cc1ccccc1)C(=O)N[C@@H](Cc1ccccc1)C(=O)N[C@@H](CCCCN)C(N)=O  AUC(0-t) (human, plasma; subcutaneous, 5 mg, patients): 861 ng·h/mL
O=C1[O][Pt]2([NH][C@@H]3CCCC[C@H]3[NH]2)[O]C1=O (relative stereo)  Tmax (cynomolgus monkey, plasma; oral, 10 mg/kg): 2 h
C=C(C)[C@@H]1CC[C@]2(NCCN3CCS(=O)(=O)CC3)CC[C@]3(C)[C@H](CC[C@@H]4[C@@]5(C)CC=C(C6=CC[C@@](COc7ncccc7C#N)(C(=O)O)CC6)C(C)(C)[C@@H]5CC[C@]43C)[C@@H]12  AUC(0-inf) (human, plasma; oral, 100 mg, fed): 43600 ng·h/mL
Cc1c(P(=S)(c2ccccc2)c2ccccc2)n2ccccc2[n+]1C/C=C/c1ccccc1  tissue/plasma ratio (mouse, brain; intraperitoneal, 10 mg/kg): 0.33
